In BindingDB's records for doi:10.1021/jm950716i (Cortech, 1996) one finds Kd data, which are given here for one compound.

Molecules are shown by their SMILES.

This test addresses T1, B2 bradykinin receptor (Rattus norvegicus, UniProt P25023).
T1 sequence (P25023 whole entry): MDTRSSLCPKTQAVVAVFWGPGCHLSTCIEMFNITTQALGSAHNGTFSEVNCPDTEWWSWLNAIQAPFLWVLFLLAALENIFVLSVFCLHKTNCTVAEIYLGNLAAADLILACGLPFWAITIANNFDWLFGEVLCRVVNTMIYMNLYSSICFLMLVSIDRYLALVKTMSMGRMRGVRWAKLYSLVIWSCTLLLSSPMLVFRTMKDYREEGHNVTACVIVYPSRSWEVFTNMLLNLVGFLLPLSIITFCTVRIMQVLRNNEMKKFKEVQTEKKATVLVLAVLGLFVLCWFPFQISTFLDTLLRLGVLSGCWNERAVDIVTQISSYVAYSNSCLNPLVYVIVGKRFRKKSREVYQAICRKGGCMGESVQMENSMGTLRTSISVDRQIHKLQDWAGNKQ
The experiment in a line: In vitro Bradykinin receptor B2 antagonist activity by using rat uterus functional assay. Summed up:
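Uterine horns from female Sprague-Dawley rats primed with stilbesterol (100 μg/kg) 18 h earlier. Tissue held at 1 g tension in De Jalon's solution, 31 °C, aerated. […] Potency by Arunlakshana-Schild analysis.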

`N=C(N)NCCCCC(=O)N1CCC[C@@H]1C(=O)N1C[C@@H](O)C[C@@H]1C(=O)NCC(=O)N[C@@H](Cc1cccs1)C(=O)N[C@@H](CO)C(=O)N1Cc2ccccc2C[C@@H]1C(=O)N(CC(=O)N[C@@H](CCCNC(=N)N)C(=O)O)C1CCCCC1` displayed a Kd of 22.4 nM.
